# Measured values: ChEMBL document CHEMBL4673340 (J Med Chem, 2020)
# pEC50, pIC50: −log10 of the molar value. Activity calls are given as the source filed them. No cut-off for these calls is given here.
# What was measured:
# [1] = Unbound fraction in dog plasma; type: ADME, cell-free, Canis lupus familiaris
# [2] = Volume of distribution at steady state in Beagle dog at 1 mg/kg, iv by LC-MS/MS analysis; type: ADME, organism-based, Canis lupus familiaris; conditions: in vivo, read-out: Vdss
# Outline: (§1)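 Beagle dogs, three per group. iv 1 mg/kg in 25% DMA in water; oral 2 mg/kg. Values are means of three dogs.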
# [3] = Half life in ICR mouse at 1 mg/kg, iv by LC-MS/MS analysis; type: ADME, organism-based; conditions: in vivo
# Outline: (§2)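 Male/female unspecified ICR mice, n=3 per route. Intravenous 1 mg/kg in 5% DMA in water; oral 10 mg/kg in 0.5% MC. Plasma is processed by protein precipitation and analysed by LC–MS/MS using an acetonitrile/0.1% formic acid gradient. Values are means of the three animals.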
# [4] = tested on: NCI-H209; experiment: Potentiation of TMZ-induced antitumor activity against human NCI-H209 cells xenografted in BALB/c nude mouse assessed as PR rate at […], po BID for 28 days and co-treated with 50 mg/kg, po QD TMZ for 5 consecutive days at start of study and again 14 days later; type: functional; conditions: time 28 day
# [5] = Half life in Beagle dog at 2 mg/kg, po by LC-MS/MS analysis; type: ADME, organism-based, Canis lupus familiaris; conditions: in vivo
# Outline: (§3)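 Three Beagle dogs; iv dose 1 mg/kg in 25% DMA in water; oral dose 2 mg/kg in 0.5% CMC-Na. Plasma drug concentrations are measured by LC–MS/MS. Values are the mean of three dogs.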
# [6] = Tmax in Beagle dog at 2 mg/kg, po by LC-MS/MS analysis; type: ADME, organism-based, Canis lupus familiaris; conditions: in vivo; outline: as §1
# [7] = Tmax in Sprague-Dawley rat at 5 mg/kg, po by LC-MS/MS analysis; conditions: in vivo
# [8] = AUC ( 0 to infinity) in Sprague-Dawley rat at 5 mg/kg, po by LC-MS/MS analysis; conditions: in vivo
# [9] = molecular target: Cytochrome P450 1A2 (Homo sapiens, UniProt P05177); experiment: Inhibition of CYP1A2 (unknown origin); type: ADME
# [10] = Cmax in Sprague-Dawley rat at 5 mg/kg, po by LC-MS/MS analysis; conditions: in vivo
# [11] = Clearance in dog liver microsomes; type: ADME, Canis lupus familiaris, Microsome; conditions: read-out: CLH
# [12] = molecular target: Cytochrome P450 2C19 (Homo sapiens, UniProt P33261); experiment: Inhibition of CYP2C19 (unknown origin); type: ADME
# [13] = tested on: SK-BR-3; experiment: Antiproliferation activity against human SK-BR-3 cells incubated for 7 days by CellTiter-Glo luminescent cell viability assay; type: functional, cell-based; conditions: SK-BR-3, 168 h
# Outline: (§4)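 Seeding density is set per line for log growth over 7 days. Cells attach 16 h, then are treated in duplicate with a 10-point dilution series for 7 days. CellTiter-Glo luminescence (ATP) is read, and viability is expressed relative to mock-treated control. EC50 is the mean of three independent experiments run in triplicate.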
# [14] = Half life in Sprague-Dawley rat at 5 mg/kg, po by LC-MS/MS analysis; conditions: in vivo
# [15] = Volume of distribution at steady state in Sprague-Dawley rat at 2 mg/kg, iv by LC-MS/MS analysis; type: ADME, organism-based; conditions: in vivo, read-out: Vdss
# Outline: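 Pharmacokinetics in Sprague-Dawley rats, three per group. iv 2 mg/kg in 38% DMA in water; po 5 mg/kg. Plasma was protein-precipitated, diluted with water and analysed by LC-MS/MS using an acetonitrile/0.1% formic acid gradient. Values are means of three rats.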
# [16] = Toxicity in BALB/c nude mouse xenografted with human NCI-H209 cells assessed as drug tolerability at […], po BID for 28 days and co-treated with 50 mg/kg, po QD TMZ for 5 consecutive days at start of study and again 14 days later relative to TMZ alone; type: organism-based; conditions: in vivo, dose 0.75 mg/kg, time 28 day
# [17] = Unbound fraction in human plasma; type: ADME, cell-free
# [18] = molecular target: BCRP (Homo sapiens, UniProt Q9UNQ0); experiment: Inhibition of BCRP (unknown origin) at 30 uM; conditions: not told
# [19] = Toxicity in BALB/c nude mouse xenografted with human MDA-MB-436 cells assessed as effect on animal mortality at 1.6 to […], po BID for 28 days followed by treatment was interruption and monitored for additional 2 months; type: organism-based; conditions: in vivo, dose 1.6-3.1 mg/kg, time 28 day
# [20] = Cmax in ICR mouse at 10 mg/kg, po by LC-MS/MS analysis; type: ADME, organism-based; parameters: route oral, dose 10 mg/kg; conditions: in vivo; outline: as §2
# [21] = tested on: MDA-MB-231; experiment: Antiproliferation activity against human MDA-MB-231 cells incubated for 7 days by CellTiter-Glo luminescent cell viability assay; type: functional, cell-based; conditions: MDA-MB-231, 168 h; outline: as §4
# [22] = Half life in Sprague-Dawley rat at 2 mg/kg, iv by LC-MS/MS analysis; type: ADME, organism-based; conditions: in vivo
# Outline: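 Sprague-Dawley rats (n=3) get 2 mg/kg iv formulated in 38% DMA in water. Plasma is protein-precipitated and quantified by LC–MS/MS (C18, acetonitrile/0.1% formic acid gradient). Parameters are means of the three rats.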
# [23] = molecular target: Solute carrier family 22 member 2, OCT2 (Homo sapiens) (UniProt O15244); experiment: Inhibition of OCT2 (unknown origin) up to 50 uM; conditions: dose microM <=50
# [24] = Cmax in Beagle dog at 2 mg/kg, po by LC-MS/MS analysis; type: ADME, organism-based, Canis lupus familiaris; parameters: route oral, dose 2 mg/kg; conditions: in vivo; outline: as §3
# [25] = Clearance in Beagle dog at 1 mg/kg, iv by LC-MS/MS analysis; type: ADME, organism-based, Canis lupus familiaris; conditions: in vivo; outline: as §3
# [26] = tested on: HCC1395; experiment: Antiproliferation activity against human HCC1395 cells expressing BRCA1 mutant incubated for 7 days by CellTiter-Glo luminescent cell viability assay; type: functional, cell-based; conditions: HCC1395, 168 h; outline: as §4
# [27] = tested on: NCI-H209; experiment: Antitumor activity against human NCI-H209 cells xenografted in BALB/c nude mouse assessed as inhibition of tumor growth at […], po BID for 28 days; conditions: time 28.0 day
# [28] = tested on: NCI-H209; experiment: Potentiation of TMZ-induced antitumor activity against human NCI-H209 cells xenografted in BALB/c nude mouse assessed as inhibition of tumor growth at […], po BID for 28 days and co-treated with 50 mg/kg, po QD TMZ for 5 consecutive days at start of study and again 14 days later; type: functional, organism-based; conditions: time 28.0 day
# [29] = Clearance in human liver microsomes; type: ADME, Microsome
# [30] = Drug level in C57BL/6 mouse plasma at 10 mg/kg, po after 1 hrs; type: ADME, organism-based
# Outline: (§5)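 C57BL/6 mice (n=3) dosed orally at 10 mg/kg in 0.5% MC. Plasma and brain are sampled at 1, 2 and 4 h. Brain is homogenized in 3 volumes of saline, then acetonitrile protein precipitation; plasma is likewise precipitated. Both are analysed by LC–MS/MS and reported as means.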
# [31] = Half life in ICR mouse at 10 mg/kg, po by LC-MS/MS analysis; type: ADME, organism-based; conditions: in vivo; outline: as §2
# [32] = Unbound fraction in rat plasma; type: ADME, cell-free
# [33] = Drug level in C57BL/6 mouse brain at 10 mg/kg, po after 2 hrs; type: ADME, organism-based; conditions: read-out: Drug uptake; outline: as §5
# Sequence of Solute carrier family 22 member 2, OCT2 (Homo sapiens) (O15244 whole entry, looked up): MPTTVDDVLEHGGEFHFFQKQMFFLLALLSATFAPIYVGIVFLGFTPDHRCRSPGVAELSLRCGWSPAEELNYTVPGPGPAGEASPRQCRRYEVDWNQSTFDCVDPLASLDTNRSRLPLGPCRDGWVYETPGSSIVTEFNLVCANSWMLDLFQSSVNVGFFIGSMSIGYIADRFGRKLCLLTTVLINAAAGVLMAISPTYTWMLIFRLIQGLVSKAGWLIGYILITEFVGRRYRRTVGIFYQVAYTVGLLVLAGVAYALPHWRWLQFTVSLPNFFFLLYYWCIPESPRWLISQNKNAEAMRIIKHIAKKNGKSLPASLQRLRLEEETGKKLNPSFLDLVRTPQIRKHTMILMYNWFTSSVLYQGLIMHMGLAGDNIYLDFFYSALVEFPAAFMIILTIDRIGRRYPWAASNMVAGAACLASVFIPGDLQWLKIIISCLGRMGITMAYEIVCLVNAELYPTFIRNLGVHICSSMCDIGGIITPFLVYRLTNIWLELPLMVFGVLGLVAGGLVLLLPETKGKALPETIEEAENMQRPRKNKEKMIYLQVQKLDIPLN
# Sequence of BCRP (Q9UNQ0 whole entry): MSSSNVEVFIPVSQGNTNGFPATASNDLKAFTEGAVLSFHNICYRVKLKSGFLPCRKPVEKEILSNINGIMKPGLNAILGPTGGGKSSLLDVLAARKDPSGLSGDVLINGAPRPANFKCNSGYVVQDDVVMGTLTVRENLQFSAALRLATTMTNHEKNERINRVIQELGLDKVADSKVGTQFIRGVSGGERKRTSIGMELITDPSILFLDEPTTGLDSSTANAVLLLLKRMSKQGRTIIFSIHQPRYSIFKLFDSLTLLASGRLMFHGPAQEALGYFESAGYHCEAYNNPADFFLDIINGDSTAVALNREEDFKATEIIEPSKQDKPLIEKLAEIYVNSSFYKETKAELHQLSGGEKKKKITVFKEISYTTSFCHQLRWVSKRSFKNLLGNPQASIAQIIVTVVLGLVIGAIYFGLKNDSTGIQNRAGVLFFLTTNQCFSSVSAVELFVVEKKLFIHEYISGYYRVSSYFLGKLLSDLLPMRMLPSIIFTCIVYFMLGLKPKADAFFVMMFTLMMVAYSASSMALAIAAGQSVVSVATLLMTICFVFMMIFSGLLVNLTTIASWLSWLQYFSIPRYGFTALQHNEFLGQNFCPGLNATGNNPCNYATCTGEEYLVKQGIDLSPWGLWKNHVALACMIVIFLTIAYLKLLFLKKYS
# Sequence of Cytochrome P450 2C19 (P33261 whole entry): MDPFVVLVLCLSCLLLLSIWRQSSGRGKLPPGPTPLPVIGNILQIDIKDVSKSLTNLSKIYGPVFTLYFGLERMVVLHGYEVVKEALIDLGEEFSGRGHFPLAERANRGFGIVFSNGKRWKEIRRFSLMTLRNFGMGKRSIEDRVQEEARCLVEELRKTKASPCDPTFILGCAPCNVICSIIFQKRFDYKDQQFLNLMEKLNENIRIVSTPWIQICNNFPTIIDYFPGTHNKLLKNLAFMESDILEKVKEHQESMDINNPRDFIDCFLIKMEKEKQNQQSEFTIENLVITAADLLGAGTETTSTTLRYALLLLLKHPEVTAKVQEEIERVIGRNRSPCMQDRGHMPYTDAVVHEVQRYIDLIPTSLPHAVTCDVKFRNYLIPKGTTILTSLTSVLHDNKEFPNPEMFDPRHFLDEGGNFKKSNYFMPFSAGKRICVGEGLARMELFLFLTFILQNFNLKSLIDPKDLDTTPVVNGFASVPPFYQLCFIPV
# Sequence of Cytochrome P450 1A2 (P05177 whole entry): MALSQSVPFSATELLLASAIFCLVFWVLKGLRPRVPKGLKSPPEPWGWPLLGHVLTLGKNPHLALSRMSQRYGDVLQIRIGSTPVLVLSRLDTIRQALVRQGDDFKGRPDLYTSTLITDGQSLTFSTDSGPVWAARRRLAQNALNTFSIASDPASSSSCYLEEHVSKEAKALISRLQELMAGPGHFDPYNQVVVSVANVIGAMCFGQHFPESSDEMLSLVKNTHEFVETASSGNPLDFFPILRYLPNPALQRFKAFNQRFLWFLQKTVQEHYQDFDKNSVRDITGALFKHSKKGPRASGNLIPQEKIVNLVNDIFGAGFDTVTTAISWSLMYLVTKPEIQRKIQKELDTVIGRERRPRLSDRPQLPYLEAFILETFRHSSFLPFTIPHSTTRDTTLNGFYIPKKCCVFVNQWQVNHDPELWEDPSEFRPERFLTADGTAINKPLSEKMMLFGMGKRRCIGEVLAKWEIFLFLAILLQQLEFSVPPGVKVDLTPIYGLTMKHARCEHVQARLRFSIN
structure (smiles),measurement,setting,value
C[C@]12CCCN1CC1=NNC(=O)c3cc(F)cc4[nH]c2c1c34 [PAMIPARIB],fraction unbound,[1],0.21
same,Vd,[2],2.09 L/kg
same,half-life,[3],3.95 h
same,Activity,[4],50%
same,half-life,[5],3.62 h
same,Tmax,[6],0.417 h
same,Tmax,[7],1 h
same,AUC(0-inf),[8],3470 ng·h/mL
same,pIC50,[9],< 5.00
same,Cmax,[10],861 ng/mL
same,microsomal CLint,[11],9.5 µL/min/mg
same,pIC50,[12],< 5.00
same,pEC50,[13],< 5.00
same,half-life,[14],5.5 h
same,Vd,[15],6.92 L/kg
same,Activity,[16],Non-Toxic
same,fraction unbound,[17],0.043
same,inhibition at 30 µM,[18],43%
same,Activity,[19],Non-Toxic
same,Cmax,[20],2710 ng/mL
same,pEC50,[21],< 5.00
same,half-life,[22],5.3 h
same,inhibition,[23],inactive
same,Cmax,[24],502 ng/mL
same,CL,[25],15.2 mL/min/kg
same,pEC50,[26],7.37
same,TGI,[27],inactive
same,TGI,[28],Active
same,microsomal CLint,[29],7.9 µL/min/mg
same,concentration at 1 h,[30],3530 ng/mL
same,half-life,[31],3.16 h
same,fraction unbound,[32],0.151
same,concentration at 2 h,[33],252 ng/g
